Laboratory results published in ChEMBL document CHEMBL3351935, “The synthesis, antimalarial activity and CoMFA analysis of novel aminoalkylated quercetin analogs” (Bioorg Med Chem Lett, 2015).
≈ marks a conversion by molar mass, not a printed value.

How the values were obtained:
Plasmodium falciparum [1] = test: Antimalarial activity against chloroquine /mefloquine/pyrimethamine-resistant Plasmodium falciparum C235 by malaria SYBR green 1-based fluorescence (MSF) assay; format: functional, organism-based
Plasmodium falciparum [2] = test: Antimalarial activity against chloroquine-resistant/mefloquine-sensitive Plasmodium falciparum W2 by malaria SYBR green 1-based fluorescence (MSF) assay; format: functional, organism-based
[3] = Aqueous solubility of the compound at 1 mM by UV spectroscopic assay; format: physicochemical; settings: buffer
How it was run: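 Modified UV-spectroscopic method on the free base. A 1 mM DMSO stock was diluted to 4, 8, 12, 16 and 20 μM (2% DMSO in water) to build calibration curves. Each compound was suspended in medium to saturation, centrifuged at 8000 rpm for 10 min and filtered. Absorbance was read at 280 nm, 25 °C, and concentration was taken from the calibration best-fit line.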

Plasmodium falciparum [4] = test: Antimalarial activity against chloroquine-sensitive/mefloquine-resistant Plasmodium falciparum D6 by malaria SYBR green 1-based fluorescence (MSF) assay; format: functional, organism-based
Plasmodium falciparum [5] = test: Antigametocytocidal activity against Plasmodium falciparum NF54-pfs16-[…] early (1 to 3) gametocyte assessed as viability after 72 hrs by MitoTracker Red CM-H2XRos/micro-plate confocal imaging system; format: functional, organism-based; settings: NF54, 72 h
Plasmodium falciparum [6] = test: Antigametocytocidal activity against Plasmodium falciparum NF54-pfs16-[…] late (4 to 6) gametocyte assessed as viability at 40 uM after 72 hrs by MitoTracker Red CM-H2XRos/micro-plate confocal imaging system; format: functional; settings: NF54, 72 h
Plasmodium falciparum [7] = test: Antigametocytocidal activity against Plasmodium falciparum NF54-pfs16-[…] late (4 to 6) gametocyte assessed as viability at 120 uM after 72 hrs by MitoTracker Red CM-H2XRos/micro-plate confocal imaging system; format: functional; settings: NF54, 72 h
Plasmodium falciparum [8] = test: Antigametocytocidal activity against Plasmodium falciparum NF54-pfs16-[…] late (4 to 6) gametocyte assessed as viability after 72 hrs by MitoTracker Red CM-H2XRos/micro-plate confocal imaging system; format: functional, organism-based; settings: NF54, 72 h
[9] = target: Intercellular adhesion molecule 1 (Homo sapiens) (UniProt P05362); test: Inhibition of human type O erythrocyte ICAM1-mediated Plasmodium falciparum infection with at 50 uM
Chain of Intercellular adhesion molecule 1 (Homo sapiens) (P05362 whole entry): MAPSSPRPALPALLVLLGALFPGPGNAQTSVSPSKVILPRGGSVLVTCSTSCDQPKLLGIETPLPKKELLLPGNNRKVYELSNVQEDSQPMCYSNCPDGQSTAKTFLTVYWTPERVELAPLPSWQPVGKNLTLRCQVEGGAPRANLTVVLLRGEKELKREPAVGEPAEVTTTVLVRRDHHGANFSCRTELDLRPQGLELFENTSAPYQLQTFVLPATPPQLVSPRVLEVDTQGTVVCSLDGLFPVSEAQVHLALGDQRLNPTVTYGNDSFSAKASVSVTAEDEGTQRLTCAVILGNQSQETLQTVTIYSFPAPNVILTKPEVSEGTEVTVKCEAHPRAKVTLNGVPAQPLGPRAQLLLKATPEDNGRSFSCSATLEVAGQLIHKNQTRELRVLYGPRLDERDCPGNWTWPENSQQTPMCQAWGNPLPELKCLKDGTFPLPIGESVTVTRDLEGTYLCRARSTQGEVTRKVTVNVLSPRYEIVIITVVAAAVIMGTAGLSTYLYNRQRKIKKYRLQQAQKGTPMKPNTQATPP

| Structure (SMILES) | IC50 (Plasmodium falciparum [1]) | IC50 (Plasmodium falciparum [2]) | solubility at 1000 µM [3] | IC50 (Plasmodium falciparum [4]) | IC50 (Plasmodium falciparum [5]) | inhibition at 40 µM (Plasmodium falciparum [6]) | inhibition at 120 µM (Plasmodium falciparum [7]) | IC50 (Plasmodium falciparum [8]) | inhibition [9] |
| --- | --- | --- | --- | --- | --- | --- | --- | --- | --- |
| O=c1c(O)c(-c2ccc(O)c(O)c2)oc2c(CNCc3cccc(F)c3)c(O)cc(O)c12 | 0.62 µM | 0.69 µM | 123 µM (≈ 54 µg/mL) | 0.51 µM | – | – | – | – | – |
| O[C@@H](c1cc(C(F)(F)F)nc2c(C(F)(F)F)cccc12)[C@H]1CCCCN1 [(S,R)-MEFLOQUINE] | 0.077 µM | 0.007 µM | – | – | – | – | – | – | – |
| O=c1c(O)c(-c2ccc(O)c(O)c2)oc2c(CNCCc3cccc(Cl)c3)c(O)cc(O)c12 | 0.08 µM | 0.079 µM | 199 µM (≈ 93.5 µg/mL) | 0.069 µM | 6.79 µM | 100% | – | – | – |
| C[C@H]1[C@H](OC(=O)CCC(=O)O)O[C@@H]2O[C@@]3(C)CC[C@H]4[C@H](C)CC[C@@H]1[C@@]24OO3 [ARTESUNATE] | – | – | – | – | 0.003 µM | – | – | – | – |
| CCN(CC)CCCC(C)Nc1ccnc2cc(Cl)ccc12 (stereo unspecified) [CHLOROQUINE] | – | – | – | – | – | – | 100% | – | – |
| O=c1c(O)c(-c2ccc(O)c(O)c2)oc2c(CNCCc3ccccc3Cl)c(O)cc(O)c12 | 0.26 µM | 0.29 µM | 85 µM (≈ 39.9 µg/mL) | 0.25 µM | – | – | – | – | – |
| CN1CCN(Cc2c(O)cc(O)c3c(=O)c(O)c(-c4ccc(O)c(O)c4)oc23)CC1 | 5.3 µM | 2.4 µM | 131 µM (≈ 54.3 µg/mL) | 2.9 µM | – | – | – | – | – |
| O=c1c(O)c(-c2ccc(O)c(O)c2)oc2c(CN3CCCCC3)c(O)c(CN3CCCCC3)c(O)c12 | 3.1 µM | 1.2 µM | 247 µM (≈ 123 µg/mL) | 1.7 µM | – | – | – | – | – |
| O=c1c(O)c(-c2ccc(O)c(O)c2)oc2c(CNCCc3ccc(Cl)cc3)c(O)cc(O)c12 | 1.2 µM | 1.9 µM | 99 µM (≈ 46.5 µg/mL) | 0.83 µM | – | – | – | – | – |
| COc1ccc(C[C@H](N)C(=O)N[C@H]2[C@@H](O)[C@H](n3cnc4c(N(C)C)ncnc43)O[C@@H]2CO)cc1 [PUROMYCIN] | – | – | – | – | 0.175 µM | – | – | 0.194 µM | – |
| O=c1c(O)c(-c2ccc(O)c(O)c2)oc2c(CNCCc3c(Cl)cccc3Cl)c(O)cc(O)c12 | 0.15 µM | 0.23 µM | 199 µM (≈ 100 µg/mL) | 0.16 µM | – | – | – | – | – |
| O=c1c(O)c(-c2ccc(O)c(O)c2)oc2c(CNCC3CCCO3)c(O)cc(O)c12 (stereo unspecified) | > 2.21 µM | > 2.21 µM | 39 µM (≈ 16.2 µg/mL) | > 2.21 µM | – | – | – | – | – |
| O=c1c(O)c(-c2ccc(O)c(O)c2)oc2c(CNCCc3ccc(F)cc3)c(O)cc(O)c12 | 0.15 µM | 0.29 µM | 136 µM (≈ 61.7 µg/mL) | 0.14 µM | – | – | – | – | – |
| O=c1c(O)c(-c2ccc(O)c(O)c2)oc2c(CNCCc3cccc(F)c3)c(O)cc(O)c12 | 0.088 µM | 0.13 µM | 275 µM (≈ 125 µg/mL) | 0.069 µM | – | – | – | – | – |
| O=c1c(O)c(-c2ccc(O)c(O)c2)oc2c(CNCc3ccco3)c(O)cc(O)c12 | > 2.23 µM | > 2.23 µM | 40 µM (≈ 16.5 µg/mL) | > 2.23 µM | – | – | – | – | – |
| O=c1c(O)c(-c2ccc(O)c(O)c2)oc2c(CNCc3ccccc3)c(O)cc(O)c12 | > 2.18 µM | > 2.18 µM | 49 µM (≈ 20.6 µg/mL) | > 2.18 µM | – | – | – | – | – |
| O=c1c(O)c(-c2ccc(O)c(O)c2)oc2c(CNCc3ccc(F)cc3)c(O)cc(O)c12 | 0.7 µM | 0.72 µM | 212 µM (≈ 93.2 µg/mL) | 0.41 µM | – | – | – | – | – |
| O=c1c(O)c(-c2ccc(O)c(O)c2)oc2c(CNCCc3ccccc3F)c(O)cc(O)c12 | 0.18 µM | 0.24 µM | 95 µM (≈ 43.1 µg/mL) | 0.11 µM | – | – | – | – | – |
| C[C@@H]1CC[C@H]2[C@@H](C)C(=O)O[C@@H]3O[C@@]4(C)CC[C@@H]1[C@]32OO4 [ARTEMISININ] | 0.013 µM | 0.007 µM | – | 0.009 µM | – | – | – | – | – |
| O=c1c(O)c(-c2ccc(O)c(O)c2)oc2cc(O)cc(O)c12 [QUERCETIN] | 13 µM | 2.9 µM | 44 µM (≈ 13.3 µg/mL) | 9 µM | – | – | – | – | – |
| O=C(O[C@@H]1Cc2c(O)cc(O)cc2O[C@@H]1c1cc(O)c(O)c(O)c1)c1cc(O)c(O)c(O)c1 [EPIGALOCATECHIN GALLATE] | 0.61 µM | 1.4 µM | – | 0.073 µM | – | – | – | – | 85% |
| O=c1c(O)c(-c2ccc(O)c(O)c2)oc2c(CNCc3cccc(Cl)c3)c(O)cc(O)c12 | 0.22 µM | 0.26 µM | 107 µM (≈ 48.8 µg/mL) | 0.19 µM | – | – | – | – | – |
| O=c1c(O)c(-c2ccc(O)c(O)c2)oc2c(CNCc3ccc(Cl)cc3)c(O)cc(O)c12 | 0.43 µM | 0.59 µM | 110 µM (≈ 50.1 µg/mL) | 0.37 µM | – | – | – | – | – |
| O=c1c(O)c(-c2ccc(O)c(O)c2)oc2c(CNCCc3ccc(Cl)cc3Cl)c(O)cc(O)c12 | 0.079 µM | 0.071 µM | 168 µM (≈ 84.7 µg/mL) | 0.065 µM | 9.67 µM | 100% | – | – | – |
| O=c1c(O)c(-c2ccc(O)c(O)c2)oc2c(CNCCc3ccccc3)c(O)cc(O)c12 | > 2.12 µM | > 2.12 µM | 41 µM (≈ 17.9 µg/mL) | 2.11 µM | – | – | – | – | – |
| Oc1cc(O)c2c(c1)O[C@H](c1ccc(O)c(O)c1)[C@@H](O)C2 [CIANIDANOL] | 5.9 µM | 6 µM | – | 6.7 µM | – | – | – | – | – |
